Test results taken from ChEMBL document CHEMBL1134844 (J Med Chem, 2001).

Columns and labels:
[1] = biological target: 5-hydroxytryptamine receptor 1B (Homo sapiens, UniProt P28222); assay: Binding affinity in CHO-K1 cells transfected with human recombinant 5-hydroxytryptamine 1B receptor; assay type: cell-based
[2] = biological target: 5-hydroxytryptamine receptor 1D (Homo sapiens, UniProt P28221); assay: Binding affinity in CHO-K1 cells transfected with human 5-hydroxytryptamine 1D receptor; assay type: cell-based
5-hydroxytryptamine receptor 1D, sequence (P28221 whole entry): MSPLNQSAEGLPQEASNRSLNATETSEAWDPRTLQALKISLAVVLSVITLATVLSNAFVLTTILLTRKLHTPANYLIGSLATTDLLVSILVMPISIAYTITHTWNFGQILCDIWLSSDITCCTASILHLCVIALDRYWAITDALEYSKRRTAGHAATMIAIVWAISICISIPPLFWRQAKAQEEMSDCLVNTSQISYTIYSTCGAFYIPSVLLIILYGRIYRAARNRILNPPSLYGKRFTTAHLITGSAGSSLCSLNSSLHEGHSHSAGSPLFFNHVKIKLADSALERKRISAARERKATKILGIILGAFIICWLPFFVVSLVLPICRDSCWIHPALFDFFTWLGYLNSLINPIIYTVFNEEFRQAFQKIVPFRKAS
Procedure, shortened: (§1)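 Competition binding on CHO-K1 cells stably transfected with human recombinant 5HT1D, 5HT1F or 5HT1A receptors; reported as pIC50, means of duplicates.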

Oryctolagus cuniculus [3] = organism: Oryctolagus cuniculus; assay: (§2) Relative binding affinity in rabbit saphenous vein functional assay compared to 5-HT; conditions: read-out: pA2 (converted)
Oryctolagus cuniculus [4] = organism: Oryctolagus cuniculus; assay: as §2
[5] = Oral bioavailability in human; assay type: ADME, organism-based; conditions: in vivo
Cavia porcellus [6] = organism: Cavia porcellus; assay: Ability to inhibit [125I]- albumin extravasation into dura following electrical stimulation of trigeminal ganglion of Guinea pig; assay type: functional
Procedure, shortened: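 Pentobarbitone-anaesthetised (50 mg/kg ip), ventilated guinea pigs kept at 37 °C; single jugular iv bolus of 0.01, 0.03 or 0.1 µg/kg or saline vehicle. 5 min later, [125I]BSA 50 µCi/kg iv. After another 5 min, one trigeminal ganglion was stimulated for 5 min (5 pulses/s, 5 ms, 1.2 mA). Dura gamma-counted as cpm/mg wet weight; stimulated/unstimulated ratio, mean ± SEM; vehicle controls run daily.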

Oryctolagus cuniculus [7] = organism: Oryctolagus cuniculus; assay: Binding affinity towards rabbit saphenous vein value in parenthesis represents intrinsic activity for RbSv;(1 for 5-HT); assay type: functional
[8] = biological target: T1, 5-hydroxytryptamine receptor 1A (Homo sapiens, UniProt P08908); assay: binding affinity towards human recombinant 5-hydroxytryptamine 1A receptor; procedure, shortened: as §1
T1 sequence (P08908 whole entry): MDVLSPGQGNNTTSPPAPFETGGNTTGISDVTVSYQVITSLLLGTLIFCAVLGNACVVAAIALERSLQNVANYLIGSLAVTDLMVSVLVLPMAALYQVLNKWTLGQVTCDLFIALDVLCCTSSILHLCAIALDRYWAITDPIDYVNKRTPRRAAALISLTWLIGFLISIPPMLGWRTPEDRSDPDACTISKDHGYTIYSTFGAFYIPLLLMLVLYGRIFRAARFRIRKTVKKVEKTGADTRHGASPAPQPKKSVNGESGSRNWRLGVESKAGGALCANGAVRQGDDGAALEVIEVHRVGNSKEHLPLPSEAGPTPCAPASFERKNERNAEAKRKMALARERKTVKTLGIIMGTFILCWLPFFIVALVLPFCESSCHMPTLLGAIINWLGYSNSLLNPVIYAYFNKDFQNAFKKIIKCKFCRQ

[9] = biological target: T2, 5-hydroxytryptamine receptor 1F (Homo sapiens, UniProt P30939); assay: Binding affinity towards human recombinant 5-hydroxytryptamine 1F receptor; procedure, shortened: as §1
T2 sequence (P30939 whole entry): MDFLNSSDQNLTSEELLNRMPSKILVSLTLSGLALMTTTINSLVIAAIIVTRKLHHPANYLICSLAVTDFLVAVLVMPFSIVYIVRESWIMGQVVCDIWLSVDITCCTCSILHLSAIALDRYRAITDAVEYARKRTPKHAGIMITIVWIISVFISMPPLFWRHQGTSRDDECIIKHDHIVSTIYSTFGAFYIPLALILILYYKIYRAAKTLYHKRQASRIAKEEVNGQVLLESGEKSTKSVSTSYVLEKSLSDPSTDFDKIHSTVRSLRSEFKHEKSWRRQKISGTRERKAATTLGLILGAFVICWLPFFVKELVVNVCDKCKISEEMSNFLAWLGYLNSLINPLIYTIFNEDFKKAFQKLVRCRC

[10] = Volume distribution in rat; assay type: ADME, organism-based; conditions: in vivo
[11] = Plasma clearance in rat; assay type: ADME, organism-based
[12] = Oral bioavailability in rat; assay type: ADME, organism-based; conditions: in vivo
[13] = Beta phase half life was determined in rat; assay type: ADME, organism-based; conditions: in vivo
Cavia porcellus [14] = organism: Cavia porcellus; assay: Ability to inhibit [125I]- albumin extravasation into dura following electrical stimulation of trigeminal ganglion; assay type: functional
Procedure, shortened: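 Anesthetized guinea pigs (pentobarbitone 50 mg/kg ip, 37 °C, ventilated) got a single iv jugular bolus (0.01, 0.03 or 0.1 µg/kg; vehicle 0.9% saline). 5 min later 50 µCi/kg [125I]BSA iv; after another 5 min, unilateral trigeminal ganglion stimulation for 5 min (5 pulses/s, 5 ms, 1.2 mA). Dural cpm/mg wet weight was expressed as stimulated/unstimulated ratio, mean ± SEM.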

Oryctolagus cuniculus [15] = organism: Oryctolagus cuniculus; conditions: Saphenous vein

5-hydroxytryptamine receptor 1B, sequence (P28222 whole entry): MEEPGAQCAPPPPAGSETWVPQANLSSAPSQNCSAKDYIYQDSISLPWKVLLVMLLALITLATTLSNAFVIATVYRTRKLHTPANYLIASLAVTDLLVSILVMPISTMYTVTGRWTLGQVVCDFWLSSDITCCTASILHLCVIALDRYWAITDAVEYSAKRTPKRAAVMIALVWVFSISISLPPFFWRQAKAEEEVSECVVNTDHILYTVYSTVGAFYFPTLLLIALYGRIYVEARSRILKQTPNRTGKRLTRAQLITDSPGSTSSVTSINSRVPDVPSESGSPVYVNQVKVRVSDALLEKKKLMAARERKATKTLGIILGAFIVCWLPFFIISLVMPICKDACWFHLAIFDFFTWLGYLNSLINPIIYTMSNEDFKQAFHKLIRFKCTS

Row | SMILES | IC50 [1] [nM] | IC50 [2] [nM] | Kb (Oryctolagus cuniculus [3]) [nM] | pA50 (Oryctolagus cuniculus [4]) | other results
1 | CN(C)[C@H]1C[C@H](c2c[nH]c3ccc(CC4COC(=O)N4)cc32)C1 (stereo in doubt; 35) [listing 1 of 2 here] | 162 | 100 |  |  | 
2 | CN(C)[C@H]1C[C@H](c2c[nH]c3ccc(CC4COC(=O)N4)cc32)C1 (stereo in doubt; 31) [listing 1 of 2 here] | 562 | 170 |  |  | 
3 | CN(C)[C@H]1C[C@H](c2c[nH]c3ccc(CC(N)=O)cc32)C1 | 1350 | 724 | 16600 |  | 
4 | CC1(C)NC(=O)N(CCc2ccc3[nH]cc([C@H]4C[C@H](N)C4)c3c2)C1=O | 1120 | 501 | 2690 |  | 
5 | CN(C)[C@H]1C[C@H](c2c[nH]c3ccc(CC4COC(=O)N4)cc32)C1 (stereo in doubt; 35) [listing 2 of 2 here] |  |  |  | 5.15 | 
6 | CN(C)[C@H]1C[C@H](c2c[nH]c3ccc(C(N)=O)cc32)C1 | 44.7 | 14.8 |  | 6.25 | 
7 | CN(C)[C@H]1C[C@H](c2c[nH]c3ccc(CCN4C(=O)CNC4=O)cc32)C1 |  |  | 1910 |  | 
8 | CN(C)[C@H]1C[C@H](c2c[nH]c3ccc(CN4C(=O)NC(C)(C)C4=O)cc32)C1 | 3800 | 3090 | 589 |  | 
9 | CN1C(=O)OCC1Cc1ccc2[nH]cc([C@H]3C[C@H](N(C)C)C3)c2c1 (stereo in doubt; 34) [listing 1 of 2 here] | 97.7 | 57.5 |  |  | 
10 | N[C@H]1C[C@H](c2c[nH]c3ccc(CC4COC(=O)N4)cc32)C1 (stereo in doubt; 24) |  |  |  | 5.8 | 
11 | CN1C(=O)OCC1Cc1ccc2[nH]cc([C@H]3C[C@H](N(C)C)C3)c2c1 (stereo in doubt; 34) [listing 2 of 2 here] |  |  |  | 4.85 | 
12 | CN[C@H]1C[C@H](c2c[nH]c3ccc(CC4COC(=O)N4)cc32)C1 (stereo partly specified) | 32.4 | 7.08 |  | 6.18 | 
13 | CN(C)[C@H]1C[C@H](c2c[nH]c3ccc(CC(=O)NCc4ccccc4)cc32)C1 | 263 | 339 | 3890 |  | 
14 | CN(C)[C@H]1C[C@H](c2c[nH]c3ccc(CC4COC(=O)N4)cc32)C1 (stereo in doubt; 31) [listing 2 of 2 here] |  |  |  | 4.95 | 
15 | CN(C)CCc1c[nH]c2ccc(C[C@H]3COC(=O)N3)cc12 [ZOLMITRIPTAN] | 6.17 | 2.82 |  | 6.8 | bioavailability [5]: 40%; ED50 (Cavia porcellus [6]): ~12 µg/kg
16 | CN(C)[C@H]1C[C@H](c2c[nH]c3ccc(C(=O)NCc4ccccc4)cc32)C1 | 316 | 141 | 1260 |  | 
17 | CN(C)[C@H]1C[C@H](c2c[nH]c3ccc(CN4C(=O)CNC4=O)cc32)C1 | 6310 | 2450 | 9330 |  | 

Row | SMILES | IC50 [1] [nM] | IC50 [2] [nM] | Kb (Oryctolagus cuniculus [3]) [nM] | pA50 (Oryctolagus cuniculus [4]) | other results
18 | CNS(=O)(=O)Cc1ccc2[nH]cc([C@H]3C[C@H](N(C)C)C3)c2c1 | 275 | 191 |  | 5.25 | 
19 | CN(C)[C@H]1C[C@H](c2c[nH]c3ccc(Oc4ccccc4)cc32)C1 | 97.7 | 64.6 | 240 |  | 
20 | CN(C)[C@H]1C[C@H](Cc2c[nH]c3ccc(C[C@H]4COC(=O)N4)cc23)C1 | 141 | 28.8 | 1860 |  | 
21 | Cc1nc(Cc2ccc3[nH]cc([C@H]4C[C@H](N(C)C)C4)c3c2)n[nH]1 | 3890 | 2040 | 6610 |  | 
22 | CN1C(=O)OCC1Cc1ccc2[nH]cc([C@H]3C[C@H](N(C)C)C3)c2c1 (stereo in doubt; 30) [listing 1 of 2 here] | 204 | 100 |  |  | 
23 | CN1C(=O)OCC1Cc1ccc2[nH]cc([C@H]3C[C@H](N(C)C)C3)c2c1 (stereo in doubt; 30) [listing 2 of 2 here] |  |  |  | 5.21 | 
24 | CNS(=O)(=O)Cc1ccc2[nH]cc(C[C@H]3CCCN3C)c2c1 | 14.5 | 7.24 |  |  | ED50 (Cavia porcellus [6]): 0.1 µg/kg; pA50 (Oryctolagus cuniculus [7]): 6.33
25 | Cc1noc(Cc2ccc3[nH]cc([C@H]4C[C@H](N(C)C)C4)c3c2)n1 | 1510 | 933 | 7590 |  | 
26 | CN(C)[C@H]1C[C@H](c2c[nH]c3ccc(CCN4C(=O)NC(C)(C)C4=O)cc32)C1 | 1200 | 1480 | 891 |  | 
27 | CN(C)[C@H]1C[C@H](c2c[nH]c3ccc(CC4COC(=O)N4)cc32)C1 (stereo in doubt; 1) [listing 1 of 2 here] |  |  |  | 5.72 | 
28 | Cc1noc(-c2ccc3[nH]cc([C@H]4C[C@H](N(C)C)C4)c3c2)n1 | 832 | 562 | 955 |  | 
29 | CN(C)[C@H]1C[C@H](c2c[nH]c3ccc(CC4COC(=O)N4)cc32)C1 (stereo in doubt; 1) [listing 2 of 2 here] | 112 | 15.8 |  |  | IC50 [8]: 3550 nM; IC50 [9]: 363 nM; Vd [10]: 2.6 L/kg; clearance [11]: 40 mL/min/kg; bioavailability [5]: 41%; bioavailability [12]: 35%; half-life [13]: 1.4 h; ED50 (Cavia porcellus [14]): ~0.01 µg/kg
30 | CNS(=O)(=O)Cc1ccc2[nH]cc(CCN(C)C)c2c1 |  |  |  |  | bioavailability [5]: 14%; ED50 (Cavia porcellus [6]): 10 µg/kg; pA50 (Oryctolagus cuniculus [15]): 6.6
31 | CN(C)[C@H]1C[C@H](c2c[nH]c3ccc(CCN4C(=O)c5ccccc5C4=O)cc32)C1 | 204 | 195 | 170 |  | 
32 | N[C@H]1C[C@H](c2c[nH]c3ccc(CC4COC(=O)N4)cc32)C1 (stereo in doubt; 23) [listing 1 of 2 here] |  |  |  | 6.42 | 
33 | N[C@H]1C[C@H](c2c[nH]c3ccc(CC4COC(=O)N4)cc32)C1 (stereo in doubt; 23) [listing 2 of 2 here] | 18.2 | 3.63 |  |  | 
34 | N[C@H]1C[C@H](c2c[nH]c3ccc(Oc4ccccc4)cc32)C1 | 9.55 | 14.5 |  | < 6.5 | 
